Assay outcomes (PubChem)
In the library only some 2.1% were active in any assay of this set; here they are far more common.
Autophagy mod – autophagy modulators in MEF cells, primary screen, imaging, high-content, MEF GFP-LC3 | calls only at 10 µM (by protocol) | hit rate 0.98% among 190,000 | MEF GFP-LC3 puncta imaging; test concentration mostly 10 µM;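 active = percentage of spot-positive cells more than 3 SD above its plate mean, without a fluorescence outlier flag or 80% toxicity; inconclusive = no clear call, values can overlap the other calls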
Insulin prom inh – inhibitors of insulin promoter-driven GFP, primary screen, imaging, TRM-6 cells (human fetal islet line), eGFP reporter, cell count | hit rate 0.9% among 130,000 | inhibition, % at 2 µM | reporter expression induced with tamoxifen;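 active = inhibition above the mean plus 3 SD, with well images judged a real hit on visual review, cut at about 60% in these data, passing the limit was not always enough; inconclusive = inhibition over the cutoff but images rejected on review; inactive = inhibition not above the cutoff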
Ins promoter up – insulin promoter activators in MIN6 cells, imaging, high-content screening, mouse beta cells; MIN6 insulin promoter-GFP reporter; hits give high values; z-score at 5 µM; hit rate 0.3% among 190,000; AID 1625, 2009;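 active = z-score above 3 at 5 µM with at least 500 cells counted in the well; inconclusive = wells under 500 cells, flagged as cytotoxic or low count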
Dynein cargo inh – inhibitors of GR-EGFP nuclear translocation, primary screen, dynein cargo transport inhibitor project, imaging, high-content, 3617.4 mouse cells; AID 1381, 2008; test concentration mostly 20 µM; stimulated with dexamethasone, 1 µM; hits give low values; hit rate 0.47% among 220,000; z-score, hits read low;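 active = plate z-score of nuclear minus cytoplasmic receptor signal below a set negative limit, without overly bright fluorescence or cell loss, cut at about -3.5 in these data, passing the limit was not always enough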;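 also: z-score of nuclear minus cytoplasmic ring GR-EGFP intensity difference per well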
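Schedule: 48 h induction, then 1 h compound, then 30 min agonist, 37 °C. Buffer or medium: tetracycline-free induction medium containing charcoal-stripped FBS. Reagent: 1.0 µM final dexamethasone stimulus. Evaluation: nuclear versus cytoplasmic GR-EGFP signal, averaged per well. Signal: high-content fluorescence imaging after fixation.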
PERK inh – block of dimerizer-induced PERK translation repression, primary screen, PERK inhibitor project, CHO PERK-DD cells, SEAP luminescence, HTS; Eukaryotic translation initiation factor 2-alpha kinase 3 (Homo sapiens), Q9NZJ5; hit rate 0.17% among 220,000; inhibition, % at 5.6 µM; CHO PERK-DD fusion, SEAP luminescence translation reporter;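 active = inhibition above the mean inhibition of all tested compounds plus 3 SD, set separately per screening campaign, cut at about 2.9% in these data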;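 also: PERK kinase domain activated by AP20187 dimerizer at 100 nM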
Of the large screens only hits and unclear results are named; the others gave an inactive call; ! = a repeat was not active.

C=CC1CN2CCC1CC2c1[nH]c2ccccc2c1CCO (configuration not stated)	none
Cc1ccc(-c2cc(-c3ccc(C)cc3)[n+](C)o2)cc1	Insulin prom inh 79, Ins promoter up inconclusive
CN1C(=O)NC(=O)/C(=C/c2ccc([N+](=O)[O-])o2)C1=O	none (no result: Autophagy mod, Insulin prom inh)
CCc1ccc(NP(=O)(Oc2ccccc2F)Oc2ccccc2F)cc1	none (no result: Insulin prom inh)
Cc1cc(C=O)c(C)n1C1CCCCC1	Insulin prom inh 69
CC1=CC(=C2C(=O)NC(=S)NC2=O)C=C(C(F)(F)F)N1Cc1ccccc1	Autophagy mod active
O=S(=O)(c1ccccc1)N1CN2CCN(C2)C1	Insulin prom inh 86
O=C1NC(=O)N(c2ccccc2)C(=O)/C1=C\c1ccc([N+](=O)[O-])o1	none (no result: Autophagy mod, Insulin prom inh)
O=C(N/N=C/c1c(O)n(Cc2ccco2)c(=O)[nH]c1=O)c1ccccc1O	none (no result: Autophagy mod, Insulin prom inh)
CCN(CC)c1ccc(N=Cc2c(O)n(-c3ccc(Cl)cc3)c(=O)[nH]c2=O)cc1	Autophagy mod active (no result: Insulin prom inh)
CCOC(=O)c1cncn1[C@H](C)c1ccccc1	none (no result: Autophagy mod, Insulin prom inh, Dynein cargo inh)
O=c1[nH]c(=O)n(CCC2=CCCCC2)c(O)c1/C=N/Nc1ccccc1	none (no result: Insulin prom inh)
CC1=CC(=C2C(=O)NC(=O)NC2=O)C=C(C(F)(F)F)N1Cc1ccccc1	none (no result: Insulin prom inh)
Cc1cc2c(C(C)C)c(O)c(O)c(C=O)c2c(O)c1-c1c(C)cc2c(C(C)C)c(O)c(O)c(C=O)c2c1O	Insulin prom inh 62! (no result: Ins promoter up)
Cc1nn(-c2ccccc2)c2c1C(c1ccc3c(c1)OCO3)SCC(=O)N2 (configuration not stated)	Insulin prom inh 79
C=CCn1c(O)c(C=Nc2ccc(N(CC)CC)cc2)c(=O)[nH]c1=O	none
CCc1ccccc1N1C(=O)/C(=C/c2ccc(N3CCN(C)CC3)o2)C(=O)NC1=S	Ins promoter up 3.4
CCN(CC)c1ccc(N=Cc2c(O)n(CCC3=CCCCC3)c(=O)[nH]c2=O)cc1	Autophagy mod active
CCN(CC)c1ccc(N=Cc2c(O)n(-c3ccc(OC)cc3)c(=O)[nH]c2=O)cc1	none
CC(Cc1ccccc1)NC(=O)/C=C/C(=O)O (configuration not stated)	Insulin prom inh 78
O=c1c2cc(Br)ccc2[nH]c(=S)n1-c1ccccc1	Insulin prom inh 73
CCCCCCOc1ccc(CN2CCN(C)CC2)cc1	Autophagy mod active
O=[N+]([O-])c1cc(-c2ccc([As](=O)(O)O)cc2)ccc1[As](=O)(O)O	none (no result: Autophagy mod, Insulin prom inh)
O=c1[nH]c(=O)n(-c2ccc(F)cc2)c(O)c1C=Nc1ccccc1N1CCCC1	Ins promoter up 4.4
NC(=O)Nc1ccc(C(=O)OCC(=O)Nc2ccc(Cl)cc2C(=O)c2ccccc2)cc1	none
COc1ccc(-n2c(O)c(C(C)=NCCc3c[nH]c4ccccc34)c(=O)[nH]c2=O)cc1	none (no result: Autophagy mod, Insulin prom inh)
O=C1NC(=O)N(c2ccc(Br)cc2)C(=O)/C1=C/c1ccsc1	Autophagy mod active
CC(=O)C1=C(C)OC(N)=C(C(=O)OC(C)C)C12C(=O)Nc1ccccc12 (configuration not stated)	Insulin prom inh 100 (no result: Ins promoter up)
O=c1[nH]c2ccccc2c(=O)n1-c1cccc(Cl)c1	Insulin prom inh 82
CC(C)c1ccc(N2C(=O)NC(=O)/C(=C/C=C/c3ccco3)C2=O)cc1	none (no result: Insulin prom inh)
CNC(=O)O/N=C/c1nn(C(=O)C(C)(C)C)cc1Br	PERK inh 3.2 (no result: Autophagy mod, Insulin prom inh)
Cc1cc(C=C2C(=O)N(C)C(=S)N(C)C2=O)c(C)n1C1CCCC1	none
Cc1c2ccncc2c(C)c2c1[nH]c1ccccc12	Autophagy mod active (no result: Ins promoter up)
C[C@@H]1O[C@@H](O[C@H]2C[C@@H](O)[C@]3(CO)[C@H]4[C@H](O)C[C@]5(C)[C@@H](C6=CC(=O)OC6)CC[C@]5(O)[C@@H]4CC[C@]3(O)C2)[C@H](O)[C@H](O)[C@H]1O	none (no result: Ins promoter up)
CC1CCCC(C2(O)C(=O)Nc3ccccc32)C1=O (configuration not stated)	Ins promoter up 5.6
CCOc1cccc(=NC2CCCCC2)c2c(C)n(C)c(C)c12	Ins promoter up inconclusive (no result: Autophagy mod, Insulin prom inh)
